Rows were chosen to be rich in hits. Some 1.4% of all compounds tested hit in one or more screens of this group.
ABCB6 inh 2: ABCB6 transporter inhibitors, primary screen, K562-ABCB6 cells, flow cytometry, MLPCN library; K562-ABCB6 porphyrin accumulation, 1 h; hits give low values; fluorescence ratio to DMSO, % at 10 µM; 0.19% of 360,000 active;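 active means fluorescence ratio to DMSO below 75%, the collection mean minus 3 SD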;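 further: signal is porphyrin accumulated inside mitochondria; 100% equals median channel fluorescence of DMSO control wells; lower ratio means ABCB6 inhibition with less porphyrin fluorescence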
CHT allo act: CHT positive allosteric modulators, primary screen, cell-based, membrane potential dye, choline EC20. High affinity choline transporter 1 (Homo sapiens), Q9GZV3. CHT-expressing cells; hits give high values; LV-AA mutant CHT in HEK293 cells. B-score at 10 µM. 0.49% of 310,000 active. AID 488977, 2010;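 active means initial fluorescence not abnormally high and integrated response B-score, plate-corrected, over 3 SD above library mean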
TNAP inh noacc: human TNAP enzyme inhibitors, primary screen, biochemical, luminescent, no phosphate acceptor, uHTS. Alkaline phosphatase, tissue-nonspecific isozyme (Homo sapiens), P05186. purified TNAP, CDP-star luminescence, 30 min. inhibition, % at 20 µM. 0.26% of 200,000 active;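 active means tissue-nonspecific alkaline phosphatase inhibition above about 50% at 20 µM in the single-dose screen, limit read from the data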;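 further: 0% = DMSO negative control and 100% = EDTA positive control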
Target sequence (P05186 whole entry, looked up): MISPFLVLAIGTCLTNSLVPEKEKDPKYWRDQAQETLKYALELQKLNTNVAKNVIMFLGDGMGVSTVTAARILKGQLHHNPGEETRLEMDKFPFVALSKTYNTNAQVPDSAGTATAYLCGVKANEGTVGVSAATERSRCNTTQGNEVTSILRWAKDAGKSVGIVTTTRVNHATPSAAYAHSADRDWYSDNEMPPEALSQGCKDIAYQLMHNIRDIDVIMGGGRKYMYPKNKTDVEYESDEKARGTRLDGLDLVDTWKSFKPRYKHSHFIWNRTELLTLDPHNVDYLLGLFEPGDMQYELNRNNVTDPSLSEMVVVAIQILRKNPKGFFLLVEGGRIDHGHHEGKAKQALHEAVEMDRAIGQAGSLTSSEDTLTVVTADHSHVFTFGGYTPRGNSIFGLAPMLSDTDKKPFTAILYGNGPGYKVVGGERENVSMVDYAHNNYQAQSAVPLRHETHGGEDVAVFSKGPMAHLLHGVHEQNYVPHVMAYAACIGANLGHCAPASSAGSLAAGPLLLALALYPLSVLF
TNAP inh hiacc: human TNAP enzyme inhibitors, primary screen, biochemical, luminescent, high phosphate acceptor level, uHTS; AID 1135, 2008; Alkaline phosphatase, tissue-nonspecific isozyme (Homo sapiens), P05186; 0.03% of 200,000 active; inhibition, % at 20 µM; purified TNAP, CDP-star luminescence, 1 M DEA;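 active means over 50% inhibition of tissue-nonspecific alkaline phosphatase at 20 µM in the single-dose screen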;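 further: plate controls were DMSO wells for no effect and EDTA-quenched wells as full inhibition for full effect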
CHT block: inhibitors of human choline transporter CHT; CHT-expressing cells, membrane potential dye, choline response; hits give low values; B-score at 10 µM; 0.86% of 310,000 active; AID 488975, 2010;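 active means B-score over 3 SD under the library average, and starting fluorescence ratio not unusually high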;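 further: choline stimulus applied at its EC90 after an EC20 pre-addition; B-score computed on integrated fluorescence ratio after choline addition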
TNAP act hi DEA: TNAP activators at high phosphate acceptor level, primary screen, biochemical, luminescence, uHTS; Alkaline phosphatase, tissue-nonspecific isozyme (Homo sapiens), P05186; purified TNAP, CDP-star luminescence, 1 M DEA, 30 min; hits give high values; 0 = EDTA background, 1 = DMSO-only activity; activation factor at 20 µM; 200,000 tested, under 10 active;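 active means activation factor at least 2 at 20 µM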
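Dosing: 20 µM single point. System: human TNAP. Amount: TNAP 1/800 final. Incubation: 30 min, room temperature. Read-out: TNAP activation factor scaled between EDTA and DMSO control wells. Signal: luminescence from CDP-star hydrolysis. Medium: 1 M DEA, pH 9.8, Mg2+, Zn2+. Control set: EDTA negative control, DMSO positive control.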
CHT inh conf: CHT inhibitors, confirmation, cell-based, membrane potential dye, duplicate. shares compounds with CHT block. CHT-expressing cells, choline membrane potential dye; LV-to-AA substituted CHT, HEK293 cells. CHT activity remaining % of control (hits give low values), % at 10 µM. 70% of 2,400 active. AID 493221, 2011;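 active means choline transporter activity left, mean of duplicates at 10 µM, below buffer-only control mean minus 3 SD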;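 further: depolarization triggered by choline at its EC90 following an EC20 pre-addition; 0% = hemicholinium-3 full block and 100% = buffer-only control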
HEK293 MPD ctr: membrane potential effects in parental HEK293, counter-screen for CHT inhibitor project, cell-based, membrane potential dye | membrane potential ratio readout (active if shifted either direction beyond buffer ±3SD; no single direction) at 10 µM | 4% of 2,400 active | choline response; active = decrease or increase beyond buffer ±3SD | shares compounds with CHT block | AID 493222, 2011;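 further: parental cells lack the transporter so any hit is non-specific; ratio is peak minus trough fluorescence over baseline after EC90 choline challenge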
Active calls of the source: *; i = inactive; nt = no result given.

SMILES | ABCB6 inh 2 | CHT allo act | TNAP inh noacc | TNAP inh hiacc | CHT block | TNAP act hi DEA | CHT inh conf | HEK293 MPD ctr
O=C(CCC1CCCN(C(=O)c2ccccc2Cl)C1)N1CCN(c2ccccn2)CC1 (configuration not stated) | 93.0 | i | nt | nt | i | nt | nt | nt
Cc1nc(SCC(=O)NC(=O)NC2CCCCC2)nc(C)c1C | 98.0 | i | -3.9 | -3.4 | -10.6* | 1 | 3.3%* | i
CCn1c(=N)n(CC(=O)c2ccc(Br)s2)c2ccccc21 | 99.0 | i | nt | nt | i | nt | nt | nt
CC(=O)Nc1cccc(C(=O)OC(C)C(=O)Nc2ccc(S(=O)(=O)N3CCCC3)cc2)c1 (configuration not stated) | 97.0 | i | nt | nt | -6.91* | nt | 63.3%* | i
CCNC(=O)c1cccc(NC(=O)CN2C(=O)NC3(CCCCC3)C2=O)c1 | 100.0 | nt | nt | nt | nt | nt | nt | nt
Cc1ccc(-c2csc(NC(=O)c3ccccc3F)c2C(=O)O)cc1 | 109.0 | i | nt | nt | -5.1* | nt | 45.3%* | i
CS/C(=N\S(=O)(=O)c1cccs1)Nc1ccc(Br)cc1F | 98.0 | i | -0.7 | 0.1 | i | 1 | nt | nt
N#Cc1c(NCCN)nc(-c2ccccc2)c2c1CCCC2 | 93.0 | i | 22.7 | -0.1 | -6.28* | 1 | 39.6%* | i
C=CCOc1ccccc1CNCc1ccc(F)cc1 | 100.0 | i | -12.2 | -2.3 | -7.55* | 1 | 26.2%* | -13.9*
CCn1cc(Br)c(C(=O)NC(=S)Nc2ccc(C(=O)OC)cc2)n1 | 92.0 | i | -4.6 | -0.6 | i | 1 | nt | nt
Cc1ccc([C@@H]2CC(=O)[C@@H]3CN(S(=O)(=O)c4ccc(C)cc4)[C@H](c4ccccc4)C[C@@H]3N2S(=O)(=O)c2ccc(Cl)cc2)cc1 | 97.0 | nt | nt | nt | nt | nt | nt | nt
Cc1cc(N2CCN(C)CC2)nc2ccc(NC(=S)NCCC(C)C)cc12 | 99.0 | i | nt | nt | i | nt | nt | nt
CCCn1nc(NS(=O)(=O)c2cccc3nonc23)c2cc3cccc(C)c3nc21 | 106.0 | i | nt | nt | -6.27* | nt | 54.4%* | i
CC1CCCC(C)N1C(=O)COC(=O)c1cncc(Br)c1 (configuration not stated) | 100.0 | nt | nt | nt | nt | nt | nt | nt
CC(C)(C)OC(=O)NCCCC[C@H](NC(=O)c1nc[nH]c1C(=O)NCc1ccccc1)C(=O)OC(C)(C)C | 98.0 | i | -6.4 | 0.1 | i | 1 | nt | nt
Cc1ccc(-n2nnnc2-c2ccccc2Br)cc1 | 97.0 | i | nt | nt | i | nt | nt | nt
Cc1ccc(C(=O)Nc2ccc(S(=O)(=O)NC3=NCCCCC3)cc2)c(C)c1 | 103.0 | i | nt | nt | -5.92* | nt | 19.3%* | i
Cc1ccc(S(=O)(=O)NCC(=O)OCc2nnc(-c3ccccc3)o2)cc1 | 100.0 | i | nt | nt | i | nt | nt | nt
O=C(Nc1ccc(F)cc1)C1CCCN(C2=NS(=O)(=O)c3ccccc32)C1 (configuration not stated) | 105.0 | nt | nt | nt | nt | nt | nt | nt
CCn1c(SCc2nnc(-c3ccccc3)o2)nnc1-c1ccc(S(=O)(=O)N2CCCC2)cc1 | 103.0 | i | -10.5 | -4.5 | i | 1 | nt | nt
CCOc1ccc(-n2c(SCc3ccc(C#N)cc3)nnc2-c2cccnc2)cc1 | 102.0 | i | -6.3 | -0.7 | i | 1 | nt | nt
CCCOP(=O)(c1ccc(N(C)C)cc1)C(O)c1ccc(Br)cc1 (configuration not stated) | 94.0 | i | nt | nt | -5.77* | nt | 68.0%* | i
COc1ccc(CN(C(=O)c2cccs2)C(C(=O)NC2CCCCC2)c2ccc3ncccc3c2)cc1 (configuration not stated) | 96.0 | i | 5.2 | -0.4 | -8.1* | 1 | 43.1%* | i
Cn1c(=O)c(C#N)c(-c2ccc(F)cc2)c2cc(C(=O)c3cc(Cl)cc(Cl)c3O)cnc21 | 98.0 | i | nt | nt | -8.2* | nt | 52.8%* | i
COc1cccc(Nc2nc3cc(C)ccc3cc2C)c1 | 95.0 | nt | nt | nt | nt | nt | nt | nt
SMILES | ABCB6 inh 2 | CHT allo act | TNAP inh noacc | TNAP inh hiacc | CHT block | TNAP act hi DEA | CHT inh conf | HEK293 MPD ctr
CCn1cc(CNC(=O)c2cc(COc3ccc(F)cc3F)on2)cn1 | 99.0 | i | -12.8 | -6.2 | i | 1.1 | 68.7%* | i
O=C(NCc1ccncc1)C1Cc2c(-c3ccccc3Oc3ccccc3)ccnc2O1 (configuration not stated) | 98.0 | nt | nt | nt | nt | nt | nt | nt
O=C(Nc1cccc(C(=O)N2CCCCC2)c1)c1ccccc1Br | 101.0 | i | nt | nt | -5.19* | nt | 24.6%* | i
O=C(c1ccc(O)cc1)c1ccc(O)cc1O | 98.0 | i | nt | nt | i | nt | nt | nt
Cc1ccc2nc(C3CCCCC3)c(Cc3ccccc3)n2c1 | 99.0 | nt | nt | nt | nt | nt | nt | nt
COc1ccc(NC(=S)NNC(=O)C2CC2c2ccc(C)cc2)cc1 (configuration not stated) | 99.0 | i | -2.4 | -1.8 | i | 1 | nt | nt
COc1cccc(N2C(=O)N(c3ccccc3)C3CS(=O)(=O)CC32)c1 (configuration not stated) | 99.0 | i | -10.0 | -2.8 | -4.95* | 1 | 70.2%* | i
Oc1ccc(-c2nc(-c3ccc(O)c(O)c3)cs2)cc1 | 100.0 | i | 32.5 | 5.2 | -5.03* | 0.9 | 67.8%* | i
Cc1cc(C)c(NC(=O)COC(=O)c2cccc3c2C(=O)c2ccccc2C3=O)c(C)c1 | 99.0 | i | -1.8 | -1.4 | -5.09* | 1 | i | i
Cc1ccc(NC(=S)NNC(=O)C2CC2c2ccc(C)cc2)cc1 (configuration not stated) | 90.0 | i | -52.1 | -5.8 | -5.55* | 1.1 | 58.5%* | i
Cc1ccc(-c2csc(NC(=O)c3ccc(F)cc3)c2C(=O)O)cc1 | 103.0 | i | nt | nt | -6.39* | nt | 53.0%* | i
Cc1noc(C)c1CSc1nc2[nH]ncc2c(=O)n1-c1ccccc1 | 106.0 | i | -11.7 | -1.0 | -5.51* | 1 | i | i
CCOc1[nH]c(/N=C/c2ccco2)c(C#N)c1C#N | 104.0 | i | -3.4 | 0.0 | -5.1* | 1 | 53.0%* | i
CCc1cccc(C)c1NC(=O)CCCN1C(=O)CN(C)C1=O | 102.0 | nt | nt | nt | nt | nt | nt | nt

Source: PubChem BioAssay
